Holding throughout (format): functional
Assay [1] deals with Mus musculus. The assay is described as follows: Compound was evaluated for the antimetrazole effect by administering through intravenous route at the pretreatment period 240 min. The essentials: (§1)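 Male CFLP outbred albino mice (19–21 g) dosed iv, 5–240 min before challenge. Vehicle: 5 mg compound in propylene glycol/Chremofor EL/distilled water (2:1:7 mL), diluted with distilled water. Metrazol (pentylenetetrazol) 125 mg/kg sc in distilled water. Mice counted protected if no tonic-extensor convulsions over 60 min of observation. ED50 and confidence limits by Litchfield–Wilcoxon.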

Assay [2] deals with Mus musculus. The assay is described as follows: Compound was evaluated for the antimetrazole effect by administering through intravenous route at the pretreatment period of 120 min. The method, boiled down:
as §1

For assay [3], the system named is Mus musculus. Nature of the assay: Compound was evaluated for the muscle relaxant effect by administering through intravenous route at the pretreatment period of 120 min. The method, boiled down:
(§2)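 Rotarod test in male CFLP mice (19–21 g) given compound iv 5–240 min beforehand, in propylene glycol/Chremofor EL/water vehicle diluted with distilled water. Mice were preselected and trained to stay 120 s on a 20 mm rod turning at 12 min⁻¹. Fallers were expressed as percentage of the dose group. ED50 by Litchfield–Wilcoxon.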

The subject of assay [4] is Mus musculus. Nature of the assay: Compound was evaluated for the muscle relaxant effect by administering through intravenous route at the pretreatment period of 240 min. The essentials:
as §2

The subject of assay [5] is Mus musculus. Nature of the assay: Compound was evaluated for the antimetrazole effect by administering through intravenous route at the pretreatment period of 10 min. The essentials: as §1
Assay [6] deals with Mus musculus. The assay is described as follows: Compound was evaluated for the antimetrazole effect by administering through intravenous route at the pretreatment period of 20 min. The method, boiled down:
as §1

For assay [7], the system named is Mus musculus. Nature of the assay: Compound was evaluated for the antimetrazole effect by administering through intravenous route at the pretreatment period of 240 min. The essentials: as §1
The test system of assay [8] is Mus musculus. Nature of the assay: Compound was evaluated for the antimetrazole effect by administering through intravenous route at the pretreatment period of 5 min. The essentials: as §1
For assay [9], the system named is Mus musculus. Nature of the assay: Compound was evaluated for the muscle relaxant effect by administering through intravenous route at the pretreatment period of 2400 min.
The subject of assay [10] is Mus musculus. Nature of the assay: Compound was evaluated for the muscle relaxant effect by administering through intravenous route at the pretreatment period of 5 min. The essentials:
as §2

Assay [11] deals with Mus musculus. The assay is described as follows: Ester brain level after 10 minutes of administration of 0.46 mg/kg in antimetrazole assay.
Assay [12] concerns Mus musculus. Nature of the assay: Ester brain level after 120 minutes of administration of 0.32 mg/kg in antimetrazole assay.
The test system of assay [13] is Mus musculus. Nature of the assay: Ester brain level after 30 minutes of administration of 0.28 mg/kg in antimetrazole assay.
Assay [14] relates to Mus musculus. Nature of the assay: Ester brain level after 30 minutes of administration of 2.82 mg/kg in muscle relaxant assay.
The subject of assay [15] is Mus musculus. Nature of the assay: Ester brain level after 5 minutes of administration of 1.07 mg/kg in antimetrazole assay.
Assay [16] concerns Mus musculus. The assay is described as follows: Compound was evaluated for the muscle relaxant effect by administering through intravenous route at the pretreatment period of 10 min. The method, boiled down: as §2
Assay [17] deals with Mus musculus. The assay is described as follows: Compound was evaluated for the muscle relaxant effect by administering through intravenous route at the pretreatment period of 20 min. The method, boiled down: as §2
The test system of assay [18] is Mus musculus. The assay is described as follows: Oxazepam brain level after 120 minutes of administration of 0.32 mg/kg in antimetrazole assay.
Assay [19] concerns Mus musculus. Nature of the assay: Oxazepam brain level after 30 minutes of administration of 0.28 mg/kg in antimetrazole assay.
Assay [20] has as its system Mus musculus. Nature of the assay: Oxazepam brain level after 30 minutes of administration of 2.82 mg/kg in muscle relaxant assay.
Assay [21] concerns Mus musculus. Nature of the assay: Oxazepam brain level after 5 minutes of administration of 0.96 mg/kg in muscle relaxant assay.
In assay [22] the test system is Mus musculus. The assay is described as follows: Oxazepam brain level after 5 minutes of administration of 1.07 mg/kg in antimetrazole assay.
Assay [23] concerns Mus musculus. Nature of the assay: Oxazepam brain level after 10 minutes of administration of 0.46 mg/kg in antimetrazole assay.
Assay [24] concerns Mus musculus. Nature of the assay: Ester brain level after 5 minutes of administration of 0.96 mg/kg in muscle relaxant assay.

Usually ED50 stands for the midpoint of the dose-response relation.

For the compound `CC(=O)OC1N=C(c2ccccc2)c2cc(Cl)ccc2NC1=O` (stereo not given), the ED50 is 1.17 mg/kg in the assay with Mus musculus [1], 0.47 mg/kg in the assay with Mus musculus [2], 2.6 mg/kg in the assay with Mus musculus [3] and 4.8 mg/kg in the assay on Mus musculus [4].

In the case of `CCC(CC)C(=O)OC1N=C(c2ccccc2)c2cc(Cl)ccc2NC1=O` (stereo not given), the 50% effective dose (ED50) came out at 0.46 mg/kg in the assay on Mus musculus [5]; 0.32 mg/kg with Mus musculus [2]; 0.31 mg/kg in the assay with Mus musculus [6]; 1.97 mg/kg in the assay with Mus musculus [7]; 1.07 mg/kg in the assay with Mus musculus [8]; 9.1 mg/kg with Mus musculus [9]. The 50% effective dose (ED50) was found to be 0.95 mg/kg with Mus musculus [10], 0.61 mg/kg in the assay on Mus musculus [16], 4.7 mg/kg in the assay on Mus musculus [3] and 0.36 mg/kg with Mus musculus [17]. The Brain level in the assay on Mus musculus [11] was 383 pM/g; in the assay with Mus musculus [12], 95 pM/g; in the assay on Mus musculus [13] it was 187 pM/g; in the assay on Mus musculus [14] it was 1820 pM/g; in the assay with Mus musculus [15], 1250 pM/g; in the assay on Mus musculus [18], 344 pM/g. Also, the Brain level in the assay on Mus musculus [19] was determined as 286 pM/g; in the assay with Mus musculus [20] it was 5160 pM/g; in the assay on Mus musculus [21], 480 pM/g; with Mus musculus [22], 374 pM/g; in the assay with Mus musculus [23], 339 pM/g; in the assay on Mus musculus [24], 1440 pM/g.

In the case of `CC(C)(C)C(=O)OC1N=C(c2ccccc2)c2cc(Cl)ccc2NC1=O` (stereo not given) [PIVOXAZEPAM], the ED50 stood at 0.61 mg/kg in the assay with Mus musculus [2], 0.8 mg/kg in the assay on Mus musculus [7], 5.6 mg/kg in the assay with Mus musculus [3] and 9 mg/kg in the assay on Mus musculus [4].

For the compound `O=C1Nc2ccc(Cl)cc2C(c2ccccc2)=NC1O` (stereo not given) [OXAZEPAM], the 50% effective dose (ED50) came to 0.16 mg/kg with Mus musculus [5]; 0.49 mg/kg in the assay on Mus musculus [2]; 0.21 mg/kg with Mus musculus [6]; 0.62 mg/kg with Mus musculus [7]; 0.18 mg/kg in the assay on Mus musculus [8]; 0.96 mg/kg with Mus musculus [10]. The median effective dose (ED50) came out at 0.86 mg/kg in the assay with Mus musculus [16], 2.4 mg/kg in the assay on Mus musculus [3], 0.8 mg/kg in the assay on Mus musculus [17] and 6.6 mg/kg with Mus musculus [4].

Values taken from ChEMBL document CHEMBL1121881 (1981).
